Experimental data gathered from unrelated publications.
Converted amounts (≈) assume the structure as drawn.

With `O=C1Nc2ccccc2C1=Nc1ccc(Cl)cc1` the IC50 was 32.6 µM (B16; cell growth or viability, MTT; 48 h).
For `C[C@H]1[C@H](NC(=O)/C(=N\OC(C)(C)C(=O)O)c2csc(N)n2)C(=O)N1S(=O)(=O)O`, the MIC was 16 µg/mL (≈ 36.7 µM) (Acinetobacter baumannii; microbial growth, broth dilution; ATCC19606).
The MBC of `O=C(O[C@@H]1O[C@@H]2COC(=O)c3cc(O)c(O)c(O)c3-c3c(cc(O)c(O)c3O)C(=O)O[C@H]([C@H]1O)[C@@H]2O)c1cc(O)c(O)c(O)c1` is reported as 800 µg/mL (≈ 1260 µM) (Streptococcus gordonii; microbial killing, broth dilution).
The MIC of `CCCCCCC#Cc1cncc(-c2nnc(SCc3ccc(Cl)cc3)n2CCCN)c1` is reported as 16 µg/mL (≈ 34.2 µM) (Acinetobacter baumannii; microbial growth, broth dilution; ATCC17978).
`O=c1cc(OCc2cc(-c3ccccc3)no2)c2ccccc2o1` has an IC50 of > 100 µM (Z-138; cell growth or viability, MTS; 72 h).
With `C[C@@H]1O[C@@H](OC[C@H]2O[C@@H](Oc3c(-c4ccc(O)c(O)c4)oc4cc(O)cc(O)c4c3=O)[C@H](O)[C@@H](O)[C@@H]2O)[C@H](O)[C@H](O)[C@H]1O` the MBC was 400 µg/mL (≈ 655 µM) (Streptococcus gordonii; microbial killing, broth dilution).
For `CC(C)c1cccc(C(C)C)c1N=C1C(=O)N(Cc2cccc(Cl)c2)c2ccccc21`, the IC50 was 40.9 µM (B16; cell growth or viability, MTT; 48 h).
For `CC(C)(C)c1cc(NC(=O)Nc2ccc(-c3cn4c(n3)sc3cc(OCCN5CCOCC5)ccc34)cc2)no1`, the GI50 was > 10 µM (G-361; cell growth or viability; 72 h).
`O=C1OC[C@H]2OC(O)[C@H](O)[C@@H](O)[C@@H]2OC(=O)c2cc(O)c(O)c(O)c2-c2c(O)c(O)c3oc(=O)c4c(c(O)c(O)c5oc(=O)c2c3c54)-c2c1cc(O)c(O)c2O` (mixture of isomers) has an MIC of 200 µg/mL (Streptococcus gordonii; microbial growth, broth dilution; 24 h).
`Cc1n[nH]c2ccc3nc(-c4ccc(C(=O)NCCN(C)C)cc4F)c4c(c3c12)CCCC4` has a GI50 of 1.58 µM (G-361; cell growth or viability; 72 h).
`Cc1cccc(N=C2C(=O)N(Cc3ccc(Br)cc3)c3ccccc32)c1` has an IC50 of 6.87 µM (B16; cell growth or viability, MTT; 48 h).
For `Cc1n[nH]c2ccc3nc(-c4ccc(C(=O)NCCN(C)C)cc4)c4c(c3c12)CCCCC4`, the GI50 was > 10 µM (G-361; cell growth or viability; 72 h).
For `CO/N=C(\C(=O)N[C@@H]1C(=O)N2C(C(=O)O)=CCS[C@H]12)c1csc(N)n1`, the MIC was > 64 µg/mL (Acinetobacter baumannii; microbial growth, broth dilution; ATCCBAA1605).
For `O=c1oc2c(O)c(O)cc3c(=O)oc4c(O)c(O)cc1c4c23`, the inhibition zone was 16 mm (Streptococcus gordonii; microbial growth, disc diffusion; 500 µg/disc).
`C[C@@H](O)[C@H]1C(=O)N2C(C(=O)O)=C(S[C@@H]3CN[C@H](C(=O)N(C)C)C3)[C@H](C)[C@H]12` has an MIC of 16 µg/mL (≈ 41.7 µM) (Acinetobacter baumannii; microbial growth, broth dilution; ATCCBAA1605).
`O=C1C(=Nc2ccc(Cl)cc2)c2ccccc2N1Cc1ccc([N+](=O)[O-])cc1` has an IC50 of 0.58 µM (B16; cell growth or viability, MTT; 48 h).
The MIC of `CNC(C)C1CCC(N)C(OC2C(N)CC(N)C(OC3OCC(C)(O)C(NC)C3O)C2O)O1` (stereo not drawn) is reported as 16 µg/mL (≈ 33.5 µM) (Acinetobacter baumannii; microbial growth, broth dilution; ATCC19606).
`O=C1O[C@H]2[C@@H]3OC(=O)c4cc(O)c(O)c(O)c4-c4c(O)c(O)c5oc(=O)c6c(c(O)c(O)c7oc(=O)c4c5c76)-c4c(cc(O)c(O)c4O)C(=O)OC[C@H]3OC(O)[C@@H]2OC(=O)c2cc(O)c(O)c(O)c2-c2c1cc(O)c(O)c2O` (mixture of isomers) has an MBC of 400 µg/mL (Streptococcus gordonii; microbial killing, broth dilution).
For `Cc1cccc(N=C2C(=O)N(Cc3ccccc3)c3ccccc32)c1`, the IC50 was 1.07 µM (B16; cell growth or viability, MTT; 48 h).
With `CN(C)[C@@H]1C(O)=C(C(N)=O)C(=O)[C@@]2(O)C(O)=C3C(=O)c4c(O)cccc4[C@@](C)(O)[C@H]3C[C@@H]12` the MIC was > 64 µg/mL (Acinetobacter baumannii; microbial growth, broth dilution; ATCCBAA1605).
For `O=C1C(=Nc2cccc(Cl)c2)c2ccccc2N1Cc1ccc([N+](=O)[O-])cc1`, the IC50 was 0.55 µM (B16; cell growth or viability, MTT; 48 h).
With `Oc1cc(O)c2c(c1)O[C@H](c1cc(O)c(O)c(O)c1)[C@@H](O)C2` the MBC was 100 µg/mL (≈ 327 µM) (Streptococcus gordonii; microbial killing, broth dilution).
The IC50 of `O=C1Nc2ccccc2C1=Nc1ccccc1Br` is reported as > 100 µM (B16; cell growth or viability, MTT; 48 h).
With `C[C@@H](O)[C@H]1C(=O)N2C(C(=O)O)=C(SCCN=CN)C[C@H]12` the MIC was > 64 µg/mL (Acinetobacter baumannii; microbial growth, broth dilution; ATCCBAA1605).
